Publication PMC6078096 (Environmental toxicology and pharmacology, 2018)
Where a name gives a salt, the structure may show the parent alone.

Legend:
[1] = target: T1, human estrogen sulfotransferase (SULT1E1) (Homo sapiens, UniProt P49888); assay: Inhibition of SULT1E1-catalyzed sulfation of [3H]estradiol; type: biochemical; details: 7.0 nM estradiol
T1 sequence (P49888 1-294): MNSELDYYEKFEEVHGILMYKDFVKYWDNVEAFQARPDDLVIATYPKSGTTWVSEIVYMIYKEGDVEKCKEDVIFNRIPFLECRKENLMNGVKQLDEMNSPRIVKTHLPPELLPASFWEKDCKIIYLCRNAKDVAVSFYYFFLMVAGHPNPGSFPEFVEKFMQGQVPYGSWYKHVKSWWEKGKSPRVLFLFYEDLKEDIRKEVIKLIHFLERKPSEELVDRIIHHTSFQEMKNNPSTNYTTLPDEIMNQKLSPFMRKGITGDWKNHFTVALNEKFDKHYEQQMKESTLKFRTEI
Summary of the method: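 Purified recombinant human enzyme expressed in E. coli BL21(DE3). Test compound added in ethanol at 0.01–10,000 nM. Equilibrated 3 min at 37 °C, started with 3.0 ng enzyme, run 4 min. Stopped with Tris-HCl pH 8.7 plus chloroform. Aqueous [3H]estradiol-3-sulfate counted by scintillation. Triplicates. IC50 fitted from % of control rate.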

[2] = metabolite in human plasma; ref Quinete et al., 2017; cited from earlier work
[3] = circulating steroid in humans; ref White and Porterfield, 2013; cited from earlier work

Compound: Oc1ccc(-c2ccc(Cl)cc2)cc1 [4’-OH-PCB 3, 4-chloro-4’-hydroxybiphenyl]
- fold higher IC50 value for SULT1E1 than 4-OH-PCB 11 and 4’-OH PCB 25 [1]: ~200 fold

Compound: Oc1ccc(-c2ccc(Cl)cc2Cl)cc1Cl [4’-OH-PCB 25, 2,3’,4-trichloro-4’-hydroxybiphenyl]
- estimated half-life in human plasma [2]: 6.5 years

Compound: O=S(=O)(O)Oc1ccc(-c2ccc(Cl)cc2Cl)cc1Cl [4’-PCB 25 Sulfate, 2,3’,4-trichloro-4’-biphenylsulfate]
- IC50 value for SULT1E1, fold greater than the estradiol concentration [1]: over 50 fold

Compound: C[C@]12CC[C@H](O)CC1=CC[C@@H]1[C@@H]2CC[C@]2(C)C(=O)CC[C@@H]12 [DHEA, dehydroepiandrosterone]
- half-life [3]: 15 to 30 min

Compound: C[C@]12CC[C@H](OS(=O)(=O)O)CC1=CC[C@@H]1[C@@H]2CC[C@]2(C)C(=O)CC[C@@H]12 [DHEA-sulfate, dehydroepiandrosterone sulfate]
- half-life [3]: 420 to 600 min
